# MrgX1 agonist – human MrgX1 receptor agonism, primary screen. Q96LB2. MrgX1-HEK293 cells, Fluo-4 calcium fluorescence, agonist mode; hits give high values. B-score at 10 µM. actives 0.44% (n = 310,000). AID 588627;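 active = calcium response B-score plate-corrected fluorescence ratio at least 3 library SD, with starting fluorescence B-score inside 5 SD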
# Target sequence (Q96LB2 whole entry, looked up): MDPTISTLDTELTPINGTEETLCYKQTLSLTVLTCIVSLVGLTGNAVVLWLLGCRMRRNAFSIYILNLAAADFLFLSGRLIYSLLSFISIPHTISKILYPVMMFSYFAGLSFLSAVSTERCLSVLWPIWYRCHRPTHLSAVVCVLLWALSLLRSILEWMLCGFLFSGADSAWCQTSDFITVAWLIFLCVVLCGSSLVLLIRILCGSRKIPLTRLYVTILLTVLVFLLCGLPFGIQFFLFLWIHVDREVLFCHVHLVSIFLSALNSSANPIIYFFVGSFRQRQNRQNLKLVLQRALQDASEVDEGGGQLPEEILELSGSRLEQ
#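 Test system: Stable human MrgX1 HEK293 cell line | Schedule: Overnight plating before 1 h dye loading | Read-out basis: Baseline-normalised fluorescence change ratio, B-scored | Detection: Kinetic calcium dye fluorescence, Fluo-4 NW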
# MrgX1 PAM – human MrgX1 positive allosteric modulation, primary screen. Q96LB2. MrgX1-HEK293, Fluo-4 calcium flux, FDSS; hits give high values. B-score at 10 µM. actives 0.63% (n = 310,000);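 active = plate-corrected calcium response at least 3 library SD above typical, normal starting fluorescence, not activating the receptor alone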;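 note: compound read alongside a low EC10 to EC30 dose of BAM8-22 agonist; peak minus trough fluorescence over baseline measured at the second addition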
# MrgX1 antagonist – blocks BAM8-22 activation of human MrgX1 receptor; MRGX1-HEK293 calcium flux, Fluo-4, BAM8-22 antagonism; hits give low values; B-score at 10 µM; actives 1.3% (n = 310,000);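 active = calcium-response B-score plate-corrected more than 3 library SD below zero, starting fluorescence within 5 deviations, no agonist response on first addition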;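 note: peak minus trough fluorescence over baseline after final BAM8-22 challenge near maximal dose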
# RGS4 inh – inhibitors of human RGS4 | HEK293 M3R/RGS4 inducible, Fluo-4 calcium flux; hits give high values; triggered by carbachol at its EC20 | P49798 | B-score at 10 µM | AID 463165 | actives 0.45% (n = 310,000);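 active = B-score, a plate-corrected calcium signal, over three deviations above library mean, with baseline fluorescence within five deviations of library mean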;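 note: RGS4 expression induced by doxycycline in cells with stable M3 receptor; B-score is computed from the integrated fluorescence ratio over baseline after carbachol; higher B-score means a larger calcium signal and so more RGS4 inhibition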
# Target sequence (P49798 whole entry, looked up): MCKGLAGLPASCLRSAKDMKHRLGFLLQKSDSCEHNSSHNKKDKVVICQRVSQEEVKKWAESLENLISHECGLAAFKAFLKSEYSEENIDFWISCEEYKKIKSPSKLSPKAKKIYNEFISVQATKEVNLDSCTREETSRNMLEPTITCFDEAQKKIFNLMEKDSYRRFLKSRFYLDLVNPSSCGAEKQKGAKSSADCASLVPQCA
# RGS4 pot – RGS4 potentiation or activation; HEK293 M3R/inducible RGS4, carbachol calcium flux Fluo4; hits give low values; actives 0.92% (n = 310,000); B-score at 10 µM;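 active = B-score of the integrated calcium signal more than 4 SD below the library mean, with starting fluorescence not abnormally high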;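 note: negative B-score means reduced calcium response which marks RGS4 activation or potentiation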
#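 System – HEK293 FlpIn-TREx cells, stable M3R, doxycycline-inducible RGS4 · Reagent – ECmax carbachol challenge · Times – compound preincubation 20 min at room temperature before agonist · Technique – Fluo4 fluorescence kinetic imaging of calcium · Measure – B score of integrated Fluo4 ratio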
# * marks the source's active call; other numbers are inactive results; i = inactive; x = no result shown. Rows were chosen to be rich in hits. Some 3.5% of all compounds tested hit in one or more screens of this group.
SMILES,MrgX1 agonist,MrgX1 PAM,MrgX1 antagonist,RGS4 inh,RGS4 pot
Cc1ccc(N=C2NC(=O)/C(=C/c3cn(C)c4ccccc34)S2)cc1C,i,i,-4.8*,x,x
CCOC(=O)c1nn(-c2ccccc2)c2nc(-c3ccc(OC)cc3)c(C#N)c(=O)n12,i,i,-4.9*,i,i
Cc1nc2scc(-c3ccccc3)c2c(=O)n1N=C1C=CC(=O)C=C1,x,x,x,i,-7.7*
CSc1nc(NCc2ccco2)c2c3c(sc2n1)CN(C)CC3,i,i,-4.7*,i,-7.7*
CCOC(=O)/C(=N\Nc1ccccc1Cl)N(C)C1CCCCC1,i,i,i,i,i
Cc1ccc(Oc2ncccc2/C=N/OCc2ccc(Cl)c(Cl)c2)cc1,i,8.6*,i,i,i
N#C/C(=C\c1ccc(Cl)cc1)c1nc(-c2ccco2)cs1,i,i,-6.2*,i,i
Nc1c(C(=O)N/N=C/c2ccc(F)cc2)oc2nc(-c3ccccc3)cc(-c3ccco3)c12,i,i,-5.4*,i,i
CCCOC(=O)C1=C(C)NC2=C(C(=O)CCC2)C1c1ccc(N(C)C)cc1 (stereo not given),i,i,i,i,-7.2*
Cc1cccc(N(C(=O)c2ccco2)C(C(=O)NC2CCCC2)c2ccco2)c1C (stereo not given),x,x,x,i,i
CC(NC(=O)/C=C/c1ccco1)c1nc2ccccc2n1Cc1ccccc1F (stereo not given),i,i,-5.3*,i,i
COc1cc(/C=C2\C(=N)N3N=C(C)SC3=NC2=O)cc(Cl)c1OCCOc1ccc(NC(C)=O)cc1,i,7.6*,i,i,i
CCOc1ccc(N(CC(=O)Nc2ccc(OC)cc2)C2=NC3CS(=O)(=O)CC3S2)cc1 (stereo not given),i,i,i,i,i
Cc1ccc(C)c(N2CCN(C(=O)c3ccc(CS(=O)Cc4cccc(Cl)c4)o3)CC2)c1 (stereo not given),i,i,i,i,-8.7*
COC(=O)c1ccc(CN2C(=O)NC(Cc3c[nH]c4ccccc34)C2=O)cc1 (stereo not given),i,i,i,i,i
Cc1sc2ncnc(NCC(c3ccccc3)N(C)C)c2c1C (stereo not given),i,i,i,i,-7.5*
CC1=NN(C(N)=S)C(=O)C1N=Nc1ccc(C)c(Br)c1 (stereo not given),i,i,i,i,i
COCCNC(=O)C(=O)N/N=C(\C)CC(=O)Nc1ccc(Cl)cc1Cl,i,i,-6.4*,i,i
COc1cc(OC)c(S(=O)(=O)Nc2ccc(C)cn2)cc1NC(C)=O,i,i,i,i,i
CO/N=C/C(c1ncc(C(F)(F)F)cc1Cl)S(=O)(=O)c1ccccc1 (stereo not given),i,i,-8.2*,i,i
CC(=O)OCCn1c(C)[n+](CCOC(C)=O)c2cc(Cl)c(Cl)cc21,i,i,i,i,i
Cc1ccc(S(=O)(=O)NNC(=O)c2ccoc2C)cc1,i,i,i,i,i
O=C(c1ccccc1[N+](=O)[O-])N1CC2C3C=CC(C3)C2C1 (stereo not given),i,i,i,i,-7.1*
CC(C)c1[nH]nc2c1C(Cc1ccccc1)C(C#N)=C(N)O2 (stereo not given),i,i,i,i,-7.6*
CN1CCN(c2ccc(NC(=O)C(C)(c3ccccc3)c3ccccc3)cc2)CC1,i,i,i,i,i
SMILES,MrgX1 agonist,MrgX1 PAM,MrgX1 antagonist,RGS4 inh,RGS4 pot
Cc1ccsc1/C=N/NC(=O)c1sccc1C,i,i,i,i,i
COc1ccc(CNC(=O)C2CCC(CNc3nc(=S)[nH]c4ccccc34)CC2)cc1 (stereo not given),i,12*,i,i,i
COc1ccc(/C=N/NC(=O)CCn2cnc(-c3ccccc3)c2-c2ccccc2)cc1OC,i,i,-5.6*,i,i
CC(=Nc1ccc(C)cc1)c1sc2ccccc2c1O,i,i,i,i,i
COc1ccc(C(C)=O)cc1CSCc1cc(C(C)=O)ccc1OC,i,i,i,i,i
COc1ccccc1OCCOc1ccc(/C=C2\C(=N)N3N=C(S(C)(=O)=O)SC3=NC2=O)cc1,i,i,i,i,i
COc1ccc(NC(=O)CO/N=C2/CCCc3nonc32)c(OC)c1,i,i,-5.5*,i,i
CCOc1ccc(NC(=O)COC(=O)COc2cccc3c2OC(C)(C)C3)cc1,i,i,i,i,i
CCOCCCn1c(=S)[nH]c2cc(C(=O)NCCOC)ccc2c1=O,i,i,i,i,i
COc1cc(F)ccc1S(=O)(=O)N1CCN(C23CC4CC(CC(C4)C2)C3)CC1,i,i,i,i,i
Fc1ccc([C@@H]2CCNC[C@H]2COc2ccc3c(c2)OCO3)cc1,i,i,i,i,-7.1*
NC1=NC[C@@H](Cc2ccc(O)cc2)N1CCc1cc(C(F)(F)F)cc(C(F)(F)F)c1,i,i,i,i,i
Clc1ccc(CSc2cc3c(nn2)-c2ccccc2CC3)cc1Cl,i,i,i,i,-8.1*
COCCN(C(=O)CSc1nnc(-c2ccccc2F)n1N)c1c(N)n(Cc2ccccc2)c(=O)[nH]c1=O,i,i,i,i,i
Cc1cc(-n2c(C)cc(C(=O)CSc3ncnc4ccccc34)c2C)no1,i,i,-4.7*,i,i
CSc1ccc(CN2CCC(CO)(CCOc3ccccc3)CC2)cc1,i,i,i,i,-7*
Cc1ccc(/C=C2\CCC3=C2OC(N)=C(C#N)C3c2ccc(C)cc2)cc1 (stereo not given),73*,i,i,i,i
Cc1ccc(C)c(C(=O)C(C)OC(=O)CN2C(=O)NC3(CC(C)CC(C)(C)C3)C2=O)c1 (stereo not given),i,i,i,i,i
CCCC[N+](C)(C)CCC(=O)NC(C)(C)CS(=O)(=O)[O-],i,i,i,i,i
COc1ccc(NC(=O)CSc2nnc(-c3cccnc3)s2)cc1,i,i,i,i,i
O=C(Nc1cccc(C(F)(F)F)c1)Nc1ccon1,i,i,i,i,i
COc1ccc(C(=O)/C=C2/C(=O)Nc3ccccc32)c(OC)c1,i,i,i,i,i
COc1ccc(-n2ccnc2)cc1,i,i,i,i,i
